Experimental findings from ChEMBL document CHEMBL3580574, “Design, Synthesis, and Biological Evaluation of Hexacyclic Tetracyclines as Potent, Broad Spectrum Antibacterial Agents” (J Med Chem, 2015) are described below.

Holding throughout (assay type): functional
In assay [1] the test system is Pseudomonas aeruginosa. Nature of the assay: Antibacterial activity against Pseudomonas aeruginosa 694 infected in immunocompetent CD-1 mouse thigh infection model assessed as log reduction in colony forming units at 5 mg/kg, iv administered twice daily at 2 hrs and 12 hrs post-infection measured 24 hrs post-drug treatment (reference value: 1.8 log10CFU). The method in brief:
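Thigh model: inoculum given intramuscularly into the right thigh on day 0. IV dosing with vehicle, test agent or comparator at 2 and 12 h postinfection. Untreated groups were harvested at 2 and 24 h. Thigh muscle was collected at 24 h postinfection, homogenized in PBS pH 7.4, diluted and plated on Brain Heart Infusion agar + 0.5% charcoal. Read-out: CFU per gram thigh.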

The test system of assay [2] is Proteus mirabilis. Nature of the assay: Antibacterial activity against Proteus mirabilis 385 assessed as bacterial growth inhibition by susceptibility testing assay. A digest of the protocol:
(§1)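 Broth microdilution MIC per CLSI in cation-adjusted Mueller Hinton broth, made fresh and held at 4 °C before testing. Medium supplemented with lysed horse blood where appropriate. Compound stocks prepared and serially diluted in sterile deionized water. Runs were accepted against QC ranges for comparator antibiotics and ATCC QC strains.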

Assay [3] has as its system Burkholderia cenocepacia. Nature of the assay: Antibacterial activity against Burkholderia cenocepacia 240 assessed as bacterial growth inhibition by susceptibility testing assay. A digest of the protocol:
(§2)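 Medium supplemented with lysed horse blood where appropriate. Compound stocks prepared and serially diluted in sterile deionized water. Runs were accepted against QC ranges for comparator antibiotics and ATCC QC strains.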

In assay [4] the test system is Staphylococcus aureus. In words: Antibacterial activity against Staphylococcus aureus 101 ATCC 29213 assessed as bacterial growth inhibition by susceptibility testing assay. A digest of the protocol:
as §1

Assay [5] deals with Pseudomonas aeruginosa. In words: Antibacterial activity against Pseudomonas aeruginosa 555 BAA-47 assessed as bacterial growth inhibition by susceptibility testing assay. The method in brief: as §1
Assay [6] concerns Acinetobacter baumannii. In words: Antibacterial activity against tet(B) tetracycline-resistant Acinetobacter baumannii 250 assessed as bacterial growth inhibition by susceptibility testing assay. A digest of the protocol:
(§3)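 Broth microdilution MIC per CLSI in 96-well plates; compound stocks prepared and serially diluted in sterile deionized water; cation-adjusted Mueller Hinton broth prepared fresh and held at 4 °C before testing, supplemented with lysed horse blood as appropriate; runs accepted when comparator antibiotics fell within QC ranges for appropriate ATCC quality control strains.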

Assay [7] relates to Pseudomonas aeruginosa. Nature of the assay: Antibacterial activity against Pseudomonas aeruginosa 1145 assessed as bacterial growth inhibition by susceptibility testing assay. A digest of the protocol:
as §3

In assay [8] the test system is Pseudomonas aeruginosa. Nature of the assay: Antitranslational activity in Pseudomonas aeruginosa 555 BAA-47 assessed as ribosomal inhibition by in vitro coupled transcription/translation assay. A digest of the protocol: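 P. aeruginosa coupled transcription/translation reactions with a luciferase reporter, run 60 min at 37 °C. Reactions were stopped on ice for 5 min, then luciferase substrate was added and luminescence read. Percent luminescence was plotted against inhibitor concentration, and 50% inhibition versus untreated controls was taken as the IC50.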

The test system of assay [9] is Staphylococcus aureus. Nature of the assay: Antibacterial activity against methicillin-resistant, tet(M) tetracycline-resistant Staphylococcus aureus 161 assessed as bacterial growth inhibition by susceptibility testing assay. The method in brief:
as §3

The subject of assay [10] is Pseudomonas aeruginosa. In words: Ratio of tetracycline IC50 to compound IC50 for antitranslational activity in Pseudomonas aeruginosa 555 BAA-47 by in vitro coupled transcription/translation assay.
The test system of assay [11] is Streptococcus pneumoniae. In words: Antibacterial activity against tet(M) tetracycline-resistant Streptococcus pneumoniae 160 assessed as bacterial growth inhibition by susceptibility testing assay.
The subject of assay [12] is Pseudomonas aeruginosa. Nature of the assay: Antibacterial activity against Pseudomonas aeruginosa 1145 infected in immunocompetent BALB/c mouse lung infection model assessed as log reduction in colony forming units at 40 mg/kg, iv bid administered at 2 hrs and 12 hrs post-infection measured 24 hrs post-drug treatment. The method in brief:
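Female BALB/c mice (18−20 g) received intranasal inoculum under light anesthesia. IV treatment at 2 and 12 h postinfection, six mice per group per dose. An untreated group was harvested at 2 h. Lungs were taken 24 h after treatment start, weighed, homogenized, diluted and plated on MacConkey medium overnight at 37 °C, 5% CO2. Read-out: CFU per gram lung.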

Assay [13] concerns Stenotrophomonas maltophilia. In words: Antibacterial activity against Stenotrophomonas maltophilia 256 assessed as bacterial growth inhibition by susceptibility testing assay. The method in brief: as §2
Assay [14] relates to Enterobacter cloacae. In words: Antibacterial activity against tet(A) tetracycline-resistant Enterobacter cloacae 603 assessed as bacterial growth inhibition by susceptibility testing assay. The method in brief:
as §3

The test system of assay [15] is Pseudomonas aeruginosa. Nature of the assay: Antibacterial activity against Pseudomonas aeruginosa 694 assessed as bacterial growth inhibition by susceptibility testing assay. The method in brief: as §1
Assay [16] concerns Escherichia coli. In words: Antibacterial activity against tet(A) tetracycline-resistant Escherichia coli 155 assessed as bacterial growth inhibition by susceptibility testing assay. The method in brief:
as §3

For assay [17], the system named is Enterococcus faecium. In words: Antibacterial activity against tet(M) tetracycline-resistant Enterococcus faecium 404 assessed as bacterial growth inhibition by susceptibility testing assay.
Assay [18] has as its system Enterococcus faecalis. In words: Antibacterial activity against tet(M) tetracycline-resistant Enterococcus faecalis 327 assessed as bacterial growth inhibition by susceptibility testing assay. A digest of the protocol: as §3
The subject of assay [19] is Staphylococcus aureus. Nature of the assay: Antibacterial activity against tet(K) tetracycline-resistant Staphylococcus aureus 158 assessed as bacterial growth inhibition by susceptibility testing assay.
Assay [20] has as its system Klebsiella pneumoniae. In words: Antibacterial activity against Klebsiella pneumoniae 457 harboring CTX-M-15 gene assessed as bacterial growth inhibition by susceptibility testing assay. The method in brief:
as §3

The subject of assay [21] is Escherichia coli. Nature of the assay: Antibacterial activity against Escherichia coli 107 ATCC 25922 assessed as bacterial growth inhibition by susceptibility testing assay. The method in brief:
as §1

One may read the MIC as the lowest concentration found to suppress growth. In general, IC50 refers to the concentration at which inhibition is half-maximal.

Values after ≈ are worked out from the molar mass of the structure shown. Some results are limits rather than exact numbers.

Take `C[C@H]1COc2c(N3CCN(C)CC3)c(F)cc3c(=O)c(C(=O)O)cn1c23.C[C@H]1COc2c(N3CCN(C)CC3)c(F)cc3c(=O)c(C(=O)O)cn1c23.O` [LEVOFLOXACIN]: the log10CFU/g in assay [1] worked out at 4.5.

Regarding `CN(C)[C@@H]1C(O)=C(C(N)=O)C(=O)[C@@]2(O)C(O)=C3C(=O)c4c(O)c5c(c(F)c4C[C@H]3C[C@@H]12)[C@@H]1[C@@H](CCN1C)CN5` (stereo in doubt; 10c), the MIC was 0.5 µg/mL (≈ 0.922 µM) in assay [2]; 8 µg/mL (≈ 14.7 µM) in [3]; 0.25 µg/mL (≈ 0.461 µM) in assay [4]; 4 µg/mL (≈ 7.37 µM) in [5]; 2 µg/mL (≈ 3.69 µM) in [6]; 4 µg/mL (≈ 7.37 µM) in [7]. Also, the minimal inhibitory concentration (MIC) in assay [9] was 0.5 µg/mL (≈ 0.922 µM); in assay [11], “<=0.0156 ug ml-1”; in [13] it was 1 µg/mL (≈ 1.84 µM); in [14], 0.5 µg/mL (≈ 0.922 µM); in assay [15] it was 8 µg/mL (≈ 14.7 µM); in assay [16], 0.5 µg/mL (≈ 0.922 µM). Besides, the minimal inhibitory concentration (MIC) is 0.0625 µg/mL (≈ 0.115 µM) in assay [17]; 0.125 µg/mL (≈ 0.23 µM) in assay [18]; 0.0625 µg/mL (≈ 0.115 µM) in assay [19]; 0.5 µg/mL (≈ 0.922 µM) in assay [20]; 0.0625 µg/mL (≈ 0.115 µM) in assay [21]. In addition, in [8], the IC50 was found to be 210 nM. In addition, the “Ratio IC50” value in assay [10] worked out at 10. Further, the log10CFU/g in assay [12] was 4.
